Measured values published in ChEMBL document CHEMBL3244009, “Potential steroidal antiestrogens” (1977).

Key:
[1] = target: T1, Estrogen receptor (Mus musculus) (UniProt P19785); test: Displacement of [6,7-3H]-17beta-estadiol from estrogen receptor in Tuck No. 1 mouse uterine cytosol at 1000 molar ratio of compound/radioligand incubated 15 mins prior to radioligand addition measured after 1 hr by liquid scintillation counting relative to control; conditions: Uterus
T1 sequence (whole entry): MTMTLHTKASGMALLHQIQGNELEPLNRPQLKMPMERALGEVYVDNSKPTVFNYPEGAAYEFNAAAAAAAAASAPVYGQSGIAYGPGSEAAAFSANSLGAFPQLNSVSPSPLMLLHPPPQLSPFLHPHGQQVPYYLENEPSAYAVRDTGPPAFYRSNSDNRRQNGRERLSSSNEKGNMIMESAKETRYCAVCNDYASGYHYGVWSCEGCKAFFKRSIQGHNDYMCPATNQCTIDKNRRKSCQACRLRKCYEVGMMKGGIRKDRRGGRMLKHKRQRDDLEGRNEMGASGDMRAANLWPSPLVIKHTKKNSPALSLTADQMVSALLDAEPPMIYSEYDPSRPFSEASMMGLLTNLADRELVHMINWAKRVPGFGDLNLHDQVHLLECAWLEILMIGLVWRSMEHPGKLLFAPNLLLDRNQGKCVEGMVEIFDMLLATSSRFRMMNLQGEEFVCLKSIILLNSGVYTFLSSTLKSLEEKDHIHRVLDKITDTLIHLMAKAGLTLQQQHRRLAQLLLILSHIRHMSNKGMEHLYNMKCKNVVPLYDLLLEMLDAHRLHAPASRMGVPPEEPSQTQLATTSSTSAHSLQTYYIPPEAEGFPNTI
Outline: (§1)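 Uterine cytosol is the 105 000g, 1 h, 4-5 °C supernatant of homogenates from mice ovariectomized one week earlier, prepared in Tris 0.01 M pH 7.4 with EDTA and DTT. Compound is preincubated with cytosol 15 min at 5-7 °C, then [6,7-3H]-estradiol (0.5 × 10^-12 g mol) is added for 1 h. Samples are run on 10-30% sucrose gradients. Inhibition is calculated from 8S-peak cpm normalized to total cpm versus control.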

[2] = target: T1, Estrogen receptor (Mus musculus); test: Displacement of [6,7-3H]-17beta-estadiol from estrogen receptor in Tuck No. 1 mouse uterine cytosol at 100 molar ratio of compound/radioligand incubated 15 mins prior to radioligand addition measured after 1 hr by liquid scintillation counting relative to control; conditions: Uterus; outline: as §1
Mus musculus [3] = test: Antiestrogenic activity in immature Tuck No. 1 mouse assessed as reduction of 17beta-estradiol-induced mean uterine weight at 1000 molar ratio of compound/17beta-estradiol, sc qd for 3 days (reference value: 25.5 +/- 1.9 mg); assay type: functional
Rattus norvegicus [4] = test: Antiestrogenic activity in immature Wistar rat assessed as reduction of 17beta-estradiol-induced mean uterine weight at 200 molar ratio of compound/17beta-estradiol, sc qd for 3 days (reference value: 64.4 +/- 3.5 mg); assay type: functional
Outline: (§2)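 Immature Wistar rats, randomized into groups of 5-6, injected sc daily for 3 days with arachis oil vehicle, 17β-estradiol alone or estradiol plus test compound. Estradiol and compound are given as two separate injections. Estradiol total dose […]. Read-out is uterine weight, reported as mean ± SEM in mg.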

[5] = target: T1, Estrogen receptor (Mus musculus); test: Displacement of [6,7-3H]-17beta-estadiol from estrogen receptor in Tuck No. 1 mouse uterine cytosol at 3.16 molar ratio of compound/radioligand incubated 15 mins prior to radioligand addition measured after 1 hr by liquid scintillation counting relative to control; conditions: Uterus
Outline: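 Uteri from Tuck No. 1 mice (6 weeks old, ovariectomized, used 1 week later) pulverized and homogenized at 4 °C in 0.01 M Tris pH 7.4 with EDTA and dithiothreitol; 105000g, 1 h cytosol. Compound preincubated with cytosol 15 min at 5-7 °C, then [6,7-3H]-estradiol added for 1 h. 10-30% sucrose gradients spun 275000g, 15 h; % inhibition computed from 8S-peak cpm normalized to total gradient cpm versus control.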

Mus musculus [6] = test: Antiestrogenic activity in immature Tuck No. 1 mouse assessed as reduction of 17beta-estradiol-induced mean uterine weight at 10 molar ratio of compound/17beta-estradiol, sc qd for 3 days (reference value: 25.5 +/- 1.9 mg); assay type: functional
Rattus norvegicus [7] = test: Antiestrogenic activity in immature Wistar rat assessed as reduction of 17beta-estradiol-induced mean uterine weight at 10 molar ratio of compound/17beta-estradiol, sc qd for 3 days (reference value: 64.4 +/- 3.5 mg); assay type: functional; outline: as §2
[8] = target: T1, Estrogen receptor (Mus musculus); test: Displacement of [6,7-3H]-17beta-estadiol from estrogen receptor in Tuck No. 1 mouse uterine cytosol at 1 molar ratio of compound/radioligand incubated 15 mins prior to radioligand addition measured after 1 hr by liquid scintillation counting relative to control; conditions: Uterus; outline: as §1
[9] = target: T1, Estrogen receptor (Mus musculus); test: Displacement of [6,7-3H]-17beta-estadiol from estrogen receptor in Tuck No. 1 mouse uterine cytosol at 10 molar ratio of compound/radioligand incubated 15 mins prior to radioligand addition measured after 1 hr by liquid scintillation counting relative to control; conditions: Uterus; outline: as §1
Mus musculus [10] = test: Antiestrogenic activity in immature Tuck No. 1 mouse assessed as reduction of 17beta-estradiol-induced mean uterine weight at 100 molar ratio of compound/17beta-estradiol, sc qd for 3 days (reference value: 25.5 +/- 1.9 mg); assay type: functional
Rattus norvegicus [11] = test: Antiestrogenic activity in immature Wistar rat assessed as reduction of 17beta-estradiol-induced mean uterine weight at 3.16 molar ratio of compound/17beta-estradiol, sc qd for 3 days (reference value: 64.4 +/- 3.5 mg); assay type: functional; outline: as §2

For `Cc1cc(O)cc2c1[C@H]1CC[C@]3(C)[C@@H](O)CC[C@H]3[C@@H]1C=C2c1ccccc1`, which Activity [1] is on record?
Its Activity is 18%.

What about the Activity [2] of the same molecule?
Its Activity is 87%.

And the Activity (Mus musculus [3])?
The Activity was 32.9 mg.

What about the Activity (Rattus norvegicus [4]) of the same molecule?
The Activity was 97.1 mg.

With `Cc1cc(OCCN(C)C)cc2c1[C@H]1CC[C@]3(C)[C@@H](O)CC[C@H]3[C@@H]1C=C2c1ccccc1` as the molecule, how does the Activity [1] read?
Its Activity is 88%.

Which Activity [5] does the source give for `C[C@]12CC[C@@H]3c4ccc(O)cc4C(c4ccccc4)=C[C@H]3[C@@H]1CC[C@@H]2O` here?
Its Activity is 13%.

And the Activity (Mus musculus [6])?
The Activity was 28.6 mg.

And the Activity (Rattus norvegicus [7])?
The Activity was 74.1 mg.

What about the Activity [8] of the same molecule?
The Activity was 66%.

And the Activity [9]?
The Activity was 3%.

Which Activity [5] does the source give for `C[C@]12CC[C@@H]3c4ccc(O)cc4C(=O)C[C@H]3[C@@H]1CC[C@@H]2O` here?
Its Activity is 38%.

For `CCN(CC)CCOc1ccc2c(c1)C(c1ccccc1)=C[C@@H]1[C@@H]2CC[C@]2(C)[C@@H](O)CC[C@@H]12`, which Activity [1] is on record?
Its Activity is 101%.

For `C[C@]12CC[C@@H]3c4ccc(O)cc4/C(=N\NC(N)=S)C[C@H]3[C@@H]1CC[C@@H]2O`, which Activity (Mus musculus [10]) is on record?
The Activity was 34.3 mg.

What about the Activity (Rattus norvegicus [11]) of the same molecule?
The Activity was 77.7 mg.

And the Activity [9]?
The Activity was 54%.

Which Activity [1] does the source give for `CN(C)CCOc1ccc2c(c1)C(=O)C[C@@H]1[C@@H]2CC[C@]2(C)[C@@H](O)CC[C@@H]12` here?
The Activity was 66%.

Which Activity [1] does the source give for `CN(C)CCOc1ccc2c(c1)C(c1ccccc1)=C[C@@H]1[C@@H]2CC[C@]2(C)[C@@H](O)CC[C@@H]12` here?
Its Activity is 103%.

With `Cc1cc(O)cc2c1[C@H]1CC[C@]3(C)[C@@H](O)CC[C@H]3[C@@H]1CC2=O` as the molecule, how does the Activity [1] read?
Its Activity is 14%.

What about the Activity [2] of the same molecule?
The Activity was 38%.

Which Activity (Mus musculus [6]) does the source give for `C[C@]12CC[C@@H]3c4ccc(O)cc4/C(=N\N4C(=N)SCC4=O)C[C@H]3[C@@H]1CC[C@@H]2O` here?
Its Activity is 28.4 mg.

And the Activity [9]?
Its Activity is 84%.

`CCN(CC)CCOc1ccc2c(c1)C(Cc1ccccc1)=C[C@@H]1[C@@H]2CC[C@]2(C)[C@@H](O)CC[C@@H]12` was tested. Which Activity [1] did it give?
The Activity was 89%.
